In ChEMBL document CHEMBL1938303, “Novel biologically active nitro and amino substituted benzimidazo[1,2-a]quinolines” (Bioorg Med Chem, 2011):
Activity calls are given as the source filed them. The calls are words filed in the database; no cut-off is given here.

Experiments:
[1] = test system: HCT-116; experiment: Cell cycle arrest in human HCT116 cells assessed as accumulation at G2/M phase at 5 uM after 48 hrs by flow cytometric analysis (reference value: 25 %); format: functional
[2] = test system: NCI-H460; experiment: Antitumor activity against human H460 cells assessed as growth inhibition after 72 hrs by MTT assay; format: functional, cell-based
Procedure, shortened: (§1)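 MCF-7, SW 620, HCT 116 and H 460 were grown as monolayers in DMEM, and MOLT-4 in suspension in RPMI, all with 10% FBS, 2 mM L-glutamine and penicillin/streptomycin at 37 °C in 5% CO2. Cells were seeded at 1×10^4 to 3×10^4 cells/mL on day 0. Compounds were added in ten-fold dilutions (10^-8 to 10^-4 M) for 72 h, then read by MTT at 570 nm. IC50 came from linear regression of percentage growth. Quadruplicate, at least two experiments.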

[3] = test system: HCT-116; experiment: Cell cycle arrest in human HCT116 cells assessed as accumulation at S phase at 5 uM after 48 hrs by flow cytometric analysis (reference value: 35 %); format: functional
[4] = Drug uptake in human H460 cell cytoplasm at 100 uM after 2 hrs by fluorescence microscopy; format: ADME, cell-based; settings: h460, 2 h
Procedure, shortened: (§2)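 H 460 cells were grown on cover slips (100,000 cells/well) in DMEM at 37 °C for 24 h. They were then exposed to 100 µM compound for 120 min, rinsed twice with PBS, and examined immediately for intrinsic compound fluorescence under a fluorescence microscope.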

[5] = test system: HCT-116; experiment: Cell cycle arrest in human HCT116 cells assessed as accumulation at Sub G0/G1 phase at 5 uM after 24 hrs by flow cytometric analysis (reference value: 3 %); format: functional
[6] = test system: NCI-H460; experiment: Drug uptake in human H460 cells assessed as colocalization with endoplasmic reticulum at 100 uM after 2 hrs by fluorescence microscopy; format: ADME, cell-based; settings: nci-h460, 2 h
[7] = test system: MCF7; experiment: Antitumor activity against human MCF7 cells assessed as growth inhibition after 72 hrs by MTT assay; format: functional, cell-based; settings: MCF7, 72 h; procedure, shortened: as §1
[8] = test system: HCT-116; experiment: Cell cycle arrest in human HCT116 cells assessed as accumulation at S phase at 5 uM after 24 hrs by flow cytometric analysis (reference value: 39 %); format: functional
[9] = test system: SW-620; experiment: Antitumor activity against human SW620 cells assessed as growth inhibition after 72 hrs by MTT assay; format: functional, cell-based; procedure, shortened: as §1
[10] = test system: HCT-116; experiment: Cell cycle arrest in human HCT116 cells assessed as accumulation at G0/G1 phase at 5 uM after 24 hrs by flow cytometric analysis (reference value: 40 %); format: functional
[11] = test system: HCT-116; experiment: Cell cycle arrest in human HCT116 cells assessed as accumulation at G0/G1 phase at 5 uM after 48 hrs by flow cytometric analysis (reference value: 40 %); format: functional
[12] = Drug uptake in human H460 cell nucleus at 100 uM after 2 hrs by fluorescence microscopy; format: ADME, cell-based; settings: h460, 2 h; procedure, shortened: as §2
[13] = test system: HCT-116; experiment: Antitumor activity against human HCT116 cells assessed as growth inhibition after 72 hrs by MTT assay; format: functional, cell-based; procedure, shortened: as §1
[14] = test system: HCT-116; experiment: Cell cycle arrest in human HCT116 cells assessed as accumulation at G2/M phase at 5 uM after 24 hrs by flow cytometric analysis (reference value: 21 %); format: functional
[15] = test system: HCT-116; experiment: Cell cycle arrest in human HCT116 cells assessed as accumulation at Sub G0/G1 phase at 5 uM after 48 hrs by flow cytometric analysis (reference value: 1 %); format: functional
[16] = Drug uptake in human H460 cell cytoplasm at 100 uM after 24 hrs by fluorescence microscopy; format: ADME, cell-based; settings: h460, 24 h
[17] = test system: MOLT-4; experiment: Antitumor activity against human MOLT4 cells assessed as growth inhibition after 72 hrs by MTT assay; format: functional, cell-based; procedure, shortened: as §1
[18] = test system: Nucleic Acid; experiment: Binding affinity to calf thymus DNA assessed as binding constant at pH 7 by fluorescence quenching assay; format: nucleic-acid assay; settings: Bos taurus
Procedure, shortened: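 Calf thymus DNA in sodium cacodylate buffer (I = 0.05 mol dm⁻³, pH 7.0) was sonicated and filtered, with concentration taken as phosphate. Portions of DNA were added to the buffered compound, keeping absorbance below 0.05 at the excitation wavelength and DMSO below 1%. Emission was recorded from 350 to 600 nm. Ks came from non-linear Scatchard fitting, recalculated at fixed n = 0.2.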

[19] = test system: Nucleic Acid; experiment: Binding affinity to calf thymus DNA assessed as intercalation measuring viscosity index at compound to DNA molar ratio of 0.2 at pH 7 by viscometry method; format: nucleic-acid assay; settings: Bos taurus
[20] = Aqueous solubility of the compound; format: physicochemical; settings: buffer
[21] = test system: Nucleic Acid; experiment: Binding affinity to calf thymus DNA assessed as change in melting temperature at compound to DNA molar ratio of 0.3 at pH 7 by thermal denaturation assay; format: nucleic-acid assay; settings: Bos taurus
Procedure, shortened: (§3)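 Absorbance of ct-DNA alone or with compound at 260 nm was recorded against temperature in sodium cacodylate buffer (I = 0.05 mol dm⁻³, pH 7.0). r = [compound]/[polynucleotide]. Ligand absorbance was subtracted and curves were normalised. Tm was the transition midpoint, taken from the first-derivative maximum or by tangent method. ΔTm = Tm(complex) − Tm(free DNA), averaged over at least two runs, ±0.5 °C.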

[22] = test system: Nucleic Acid; experiment: Binding affinity to calf thymus DNA by CD-Spectroscopy; format: nucleic-acid assay; settings: Bos taurus
[23] = test system: Nucleic Acid; experiment: Binding affinity to calf thymus DNA assessed as change in melting temperature at compound to DNA molar ratio of 0.2 at pH 7 by thermal denaturation assay; format: nucleic-acid assay; settings: Bos taurus; procedure, shortened: as §3
[24] = test system: Nucleic Acid; experiment: Binding affinity to calf thymus DNA assessed as change in melting temperature at compound to DNA molar ratio of 0.1 at pH 7 by thermal denaturation assay; format: nucleic-acid assay; settings: Bos taurus; procedure, shortened: as §3
[25] = test system: Nucleic Acid; experiment: Binding affinity to calf thymus DNA assessed as binding constant at pH 7 by UV-visible spectrophotometry; format: nucleic-acid assay; settings: Bos taurus
Procedure, shortened: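 Sonicated, filtered ct-DNA was quantified as phosphate. It was added in portions to the compound solution in sodium cacodylate buffer (I = 0.05 mol dm⁻³, pH 7.0), and absorbance changes were followed. Ks came from non-linear least-squares fitting to the Scatchard equation, with Ks recalculated for a fixed n of 0.2.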

SMILES	Activity [1] [%]	IC50 ([2]; Homo sapiens, NCI-H460, 72 h) [nM]	Activity [3] [%]	Activity [5] [%]	IC50 [7] [µM]	Activity [8] [%]	IC50 ([9]; Homo sapiens, SW-620, 72 h) [µM]	Activity [10] [%]	Activity [11] [%]	IC50 ([13]; Homo sapiens, HCT-116, 72 h) [µM]	Activity [14] [%]	Activity [15] [%]	IC50 ([17]; molt-4) [nM]	IC50 ([17]; Homo sapiens, MOLT-4, 72 h) [nM]	log Ks [18]	further results
Cl.N#Cc1cc2cc(N)ccc2n2c1nc1ccccc12	24	2000	31	4	4	20	6	55	45	3	25	4	2000			Drug uptake [4]: Active; Drug uptake [6]: Active; Drug uptake [12]: Not Active; Drug uptake [16]: Active
O=[N+]([O-])c1ccc2c(ccc3nc4ccccc4n32)c1		8000			4		6			6				3000		
CC[n+]1c(-c2ccccc2)c2cc(N)ccc2c2ccc(N)cc21															6	Activity [19]: Active
N#Cc1cc2cc(N)ccc2n2c1nc1ccccc12 [listing 1 of 2 here]	28		25	6		20		62	47		18	3	6000			IC50 ([2]; nci-h460): 3000 nM; IC50 ([9]; sw-620): 4 µM; IC50 ([13]; hct-116): 4 µM; solubility [20]: Insoluble
N#Cc1cc2cc(N)ccc2n2c1nc1ccccc12 [listing 2 of 2 here]															5.5	ΔTm [21]: 0.2 °C; Activity [22]: Active; ΔTm [23]: 1.9 °C; ΔTm [24]: 0.9 °C; log Ks [25]: 5.1
O=[N+]([O-])c1ccc(Cl)c(/C=C/c2nc3ccccc3[nH]2)c1		> 100000			32		28			4				> 100000		
